These results are taken from ChEMBL document CHEMBL4431393, “Polar Recognition Group Study of Keap1-Nrf2 Protein-Protein Interaction Inhibitors” (ACS Med Chem Lett, 2016).

The nature of data set [1]: Permeability of the compound at pH 7.4 by PAMPA method. It is filed as ADME. Conditions: read-out: permeability. The procedure, abridged:
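Effective permeability coefficients (Pe) were determined by a standard parallel artificial membrane permeability assay run on an automated PAMPA instrument. This reads out passive transcellular diffusion.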
Background: The PAMPA barrier holds no transporters, so it reflects passive diffusion.

Data set [2] is described as follows: Intrinsic solubility of the compound at pH 7.4 by potentiometric acid-base titration method. Type of data set: physicochemical. Conditions: buffer, read-out: Intrinsic_solubility.
Data set [3] can be described thus: Dissociation constant, pKa of the compound by Avdeef-Bucher potentiometric titration method. Type of data set: physicochemical.
The target in another data set is Keap1/Nrf2 (Homo sapiens, UniProt Q14145). Kind of data set: Inhibition of Keap1 Kelch domain/FITC-9mer Nrf2 (unknown origin) interaction after 30 mins by fluorescence polarization assay. It is filed as protein assay.
Sequence of Keap1/Nrf2 (Q16236 whole entry, the tested form may be a part): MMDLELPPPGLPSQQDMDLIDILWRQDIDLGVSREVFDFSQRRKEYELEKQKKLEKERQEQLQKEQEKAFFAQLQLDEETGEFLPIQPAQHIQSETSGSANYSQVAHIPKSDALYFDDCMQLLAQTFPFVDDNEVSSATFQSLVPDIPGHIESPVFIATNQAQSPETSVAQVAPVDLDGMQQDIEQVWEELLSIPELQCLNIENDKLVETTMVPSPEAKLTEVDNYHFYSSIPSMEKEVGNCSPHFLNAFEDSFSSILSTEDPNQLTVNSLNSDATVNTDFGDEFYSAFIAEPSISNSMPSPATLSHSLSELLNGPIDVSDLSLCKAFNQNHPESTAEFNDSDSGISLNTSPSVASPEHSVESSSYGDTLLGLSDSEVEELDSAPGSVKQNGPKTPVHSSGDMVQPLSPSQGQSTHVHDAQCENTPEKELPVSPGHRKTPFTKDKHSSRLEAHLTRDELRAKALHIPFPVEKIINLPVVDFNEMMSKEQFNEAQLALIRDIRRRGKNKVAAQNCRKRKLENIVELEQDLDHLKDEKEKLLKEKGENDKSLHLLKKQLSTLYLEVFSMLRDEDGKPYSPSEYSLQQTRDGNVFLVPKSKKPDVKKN
Sequence of Keap1/Nrf2 (Q14145 whole entry, the tested form may be a part): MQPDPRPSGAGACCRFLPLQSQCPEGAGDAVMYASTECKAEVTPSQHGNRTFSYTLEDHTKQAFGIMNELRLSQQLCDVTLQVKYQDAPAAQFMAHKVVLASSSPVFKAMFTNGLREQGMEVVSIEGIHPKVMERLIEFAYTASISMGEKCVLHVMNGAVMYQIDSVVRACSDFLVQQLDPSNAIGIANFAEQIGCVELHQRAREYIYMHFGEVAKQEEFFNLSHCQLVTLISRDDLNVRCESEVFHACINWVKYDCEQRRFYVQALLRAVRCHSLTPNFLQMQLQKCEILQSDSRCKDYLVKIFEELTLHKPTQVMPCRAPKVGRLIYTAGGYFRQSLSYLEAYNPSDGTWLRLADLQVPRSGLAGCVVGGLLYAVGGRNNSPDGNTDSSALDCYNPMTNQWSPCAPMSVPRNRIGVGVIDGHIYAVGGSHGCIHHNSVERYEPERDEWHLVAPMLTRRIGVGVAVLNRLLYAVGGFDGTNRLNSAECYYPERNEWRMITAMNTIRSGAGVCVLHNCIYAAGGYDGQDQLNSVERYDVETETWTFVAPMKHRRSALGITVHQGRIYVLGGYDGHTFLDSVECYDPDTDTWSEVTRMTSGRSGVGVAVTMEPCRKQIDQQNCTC
Data set [4] in a line: Partition coefficient, logD of the compound at pH 7.4 by Avdeef-Bucher potentiometric titration method. Type of data set: physicochemical. Conditions: octanol/water.

≈ marks a conversion by molar mass, not a printed value. Bounds are passed on as bounds.

With `CC(=O)Nc1ccc(S(=O)(=O)N(CC(=O)O)c2ccc(N(CC(=O)O)S(=O)(=O)c3ccc(NC(C)=O)cc3)c3ccccc23)cc1`, in data set [1], the Papp was determined as 0.265 ×10⁻⁶ cm/s. Moreover, in data set [2], the solubility came to 5000 µg/mL (≈ 7480 µM). In data set [3], this compound registered a pKa of 4.79.

On to `CC(=O)Nc1ccc(S(=O)(=O)N(CC(=O)NO)c2ccc(N(CC(=O)NO)S(=O)(=O)c3ccc(NC(C)=O)cc3)c3ccccc23)cc1`, for which the solubility in data set [2] turned out to be 942 µg/mL (≈ 1350 µM). The compound also came in with a pKa in data set [3] of 8.12. On Keap1/Nrf2, this compound gave an IC50 of 2.6 µM. The logD in data set [4] is 2.87.

Turning to `CC(=O)Nc1ccc(S(=O)(=O)N(CC#N)c2ccc(N(CC#N)S(=O)(=O)c3ccc(NC(C)=O)cc3)c3ccccc23)cc1`, in data set [2], the solubility turned out to be 14.1 µg/mL (≈ 22.4 µM). In data set [3], this compound showed a pKa of 10.5. Also, the IC50 against Keap1/Nrf2 is > 50 µM. In data set [4], this compound returned a logD of 4.65.

As to `CC(=O)Nc1ccc(S(=O)(=O)N(Cc2c[nH]nn2)c2ccc(N(Cc3c[nH]nn3)S(=O)(=O)c3ccc(NC(C)=O)cc3)c3ccccc23)cc1`, in data set [2], the solubility worked out at 698 µg/mL (≈ 976 µM). This compound also had a pKa in data set [3] of 9.67. Moreover, the IC50 against Keap1/Nrf2 came to 0.609 µM. This compound showed a log distribution coefficient (logD) in data set [4] of 3.01.

With `CC(=O)Nc1ccc(S(=O)(=O)N(CCO)c2ccc(N(CCO)S(=O)(=O)c3ccc(NC(C)=O)cc3)c3ccccc23)cc1`, the solubility in data set [2] came out at 655 µg/mL (≈ 1020 µM). Also, the pKa in data set [3] is 10.8. Moreover, at Keap1/Nrf2, the IC50 was > 50 µM. In addition, the logD in data set [4] came to 2.99.

On to `CC(=O)Nc1ccc(S(=O)(=O)N(Cc2nn[nH]n2)c2ccc(N(Cc3nn[nH]n3)S(=O)(=O)c3ccc(NC(C)=O)cc3)c3ccccc23)cc1`, for which the Papp in data set [1] came to 42.3 ×10⁻⁶ cm/s. The solubility in data set [2] was 3500 µg/mL (≈ 4880 µM). Besides, the pKa in data set [3] is 5.12. The logD in data set [4] was 2.31.

With `COC(=O)CN(c1ccc(N(CC(=O)OC)S(=O)(=O)c2ccc(NC(C)=O)cc2)c2ccccc12)S(=O)(=O)c1ccc(NC(C)=O)cc1`, the solubility in data set [2] was 36.4 µg/mL (≈ 52.2 µM). The compound also returned a pKa in data set [3] of 10.5. Further, the concentration for half-maximal inhibition (IC50) against Keap1/Nrf2 was > 50 µM. In data set [4], this compound displayed a logD of 3.91.

As to `C#CCN(c1ccc(N(CC#C)S(=O)(=O)c2ccc(NC(C)=O)cc2)c2ccccc12)S(=O)(=O)c1ccc(NC(C)=O)cc1`, in data set [2], the solubility stood at 11.2 µg/mL (≈ 17.8 µM). The compound also had a pKa in data set [3] of 10.7. Also, on Keap1/Nrf2, the IC50 is > 50 µM. In data set [4], this compound showed a logD of 4.75.

In the case of `CC(=O)Nc1ccc(S(=O)(=O)N(CC(N)=O)c2ccc(N(CC(N)=O)S(=O)(=O)c3ccc(NC(C)=O)cc3)c3ccccc23)cc1`, the solubility in data set [2] came to 388 µg/mL (≈ 583 µM). The pKa in data set [3] turned out to be 9.8. The IC50 on Keap1/Nrf2 is > 50 µM. This compound showed a logD in data set [4] of 3.21.

For orientation: pKa means the negative logarithm of the acid dissociation constant. A low value points to a stronger acid or weaker base. The IC50 is the midpoint of a concentration-inhibition curve. The low end stands for inhibition by little substance, the high end for a need for much substance. By logD is commonly meant the decadic logarithm of the distribution of all forms, ionised or not, between an organic phase and buffer at a given pH. Read a low logD as a more hydrophilic compound.
